Experimental data from ChEMBL document CHEMBL4613216, “Design, synthesis, and evaluation of indeno[2,1-c]pyrazolones for use as inhibitors against hypoxia-inducible factor (HIF)-1 transcriptional activity” (Bioorg Med Chem, 2020).
The source made the active and inactive calls. No cut-off for these calls is given here.

How the values were obtained:
[1] = Solubility of the compound; format: physicochemical
HeLa [2] = test: Cytotoxicity against human HeLa cells assessed as reduction in cell viability incubated for 72 hrs under normoxia condition by MTT assay; format: cell-based
Outline: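 HeLa cells, 5 × 10^3 per well, exposed 72 h at 37 °C in RPMI-1640 to a range of concentrations (compounds from 10 mM DMSO stocks). MTT (5 mg/mL in PBS) added for a further 2 h, formazan dissolved in DMSO, absorbance read at 595 nm. IC50 taken from semilogarithmic dose–response plots. Top concentration capped at 10 or 30 μM where solubility was poor.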

HeLa [3] = test: Inhibition of hypoxia-induced HIF1alpha accumulation in human HeLa cells at 1 to 30 uM incubated for 12 hrs under 1% O2 condition by Western blot analysis; format: functional, cell-based
Outline: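 Lysates separated by SDS-PAGE, blotted to PVDF and probed with anti-HIF-1α and anti-tubulin antibodies. Detection used HRP-conjugated secondary antibody and chemiluminescent imaging.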

[4] = target: Luciferin 4-monooxygenase (Photinus pyralis) (UniProt P08659); test: Inhibition of recombinant firefly luciferase at 1 uM incubated for 10 mins at 37 degree C by luminometric method
Outline: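 Recombinant firefly luciferase (20 ng/µL stock in PBS) mixed with compound in DMSO/PBS and incubated 10 min at 37 °C. Luciferase assay reagent was then added and light emission read on a luminometer. Compound tested at 1 μM.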

HeLa [5] = test: Effect on HIF1alpha mRNA level in human HeLa cells at 30 uM incubated for 12 hrs under 1% O2 condition by qRT-PCR analysis; format: functional, cell-based
Outline: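 HeLa cells, 1 × 10^6 per well, held 12 h with or without compound under normoxia or hypoxia. Total RNA extracted with a column kit. 1.0 µg RNA reverse transcribed with random primers, dNTPs and M-MLV at 40 °C for 50 min, then HIF-1α mRNA measured by RT-PCR.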

Chain of Luciferin 4-monooxygenase (Photinus pyralis) (P08659 whole entry): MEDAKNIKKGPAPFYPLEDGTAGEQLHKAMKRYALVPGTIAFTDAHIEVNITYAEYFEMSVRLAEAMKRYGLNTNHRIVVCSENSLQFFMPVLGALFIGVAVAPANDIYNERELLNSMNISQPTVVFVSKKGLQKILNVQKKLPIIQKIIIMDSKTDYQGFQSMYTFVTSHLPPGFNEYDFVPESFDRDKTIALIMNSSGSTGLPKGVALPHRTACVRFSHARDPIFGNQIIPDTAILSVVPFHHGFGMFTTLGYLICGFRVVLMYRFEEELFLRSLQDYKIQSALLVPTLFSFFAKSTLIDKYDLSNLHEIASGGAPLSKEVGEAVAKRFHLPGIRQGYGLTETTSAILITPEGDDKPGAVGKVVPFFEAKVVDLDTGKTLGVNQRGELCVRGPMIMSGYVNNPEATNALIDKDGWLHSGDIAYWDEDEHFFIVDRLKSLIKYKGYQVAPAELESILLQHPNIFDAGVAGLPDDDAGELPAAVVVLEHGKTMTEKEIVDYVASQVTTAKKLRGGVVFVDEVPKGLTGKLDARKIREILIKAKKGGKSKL

## O=C1c2ccccc2-c2cnn(-c3ccccc3)c21
[1]
  solubility: > 10 µM
HeLa [2]
  IC50: > 10 µM

## OCc1ccc(-c2nn(Cc3ccccc3)c3ccccc23)o1
HeLa [2]
  IC50: 56 µM

## O=C1c2ccccc2-c2cnn(-c3ccc(O)cc3)c21
HeLa [2]
  IC50: 2.2 µM

## Cc1ccc(-n2ncc3c2C(=O)c2ccccc2-3)cc1
[1]
  solubility: > 10 µM
HeLa [3]
  inhibition: Active
[4]
  inhibition: inactive
HeLa [2]
  IC50: > 10 µM
HeLa [5]
  Activity: inactive

## Cn1ncc2c1C(=O)c1ccccc1-2
HeLa [2]
  IC50: 49 µM

## O=C1c2ncccc2-c2cnn(-c3ccccc3)c21
HeLa [2]
  IC50: 52 µM

## COc1ccc(-n2ncc3c2C(=O)c2ccccc2-3)cc1
[1]
  solubility: > 10 µM
[4]
  inhibition: Active
HeLa [2]
  IC50: > 10 µM

## O=C1c2ccccc2-c2cn[nH]c21
[1]
  solubility: > 30 µM
HeLa [2]
  IC50: > 30 µM

## Cc1nn(-c2ccccc2)c2c1-c1ccccc1C2=O
[1]
  solubility: > 30 µM
HeLa [2]
  IC50: > 30 µM

## O=C1c2ccccc2-c2cnn(-c3ccc(C(F)(F)F)cc3)c21
HeLa [2]
  IC50: > 100 µM
